# Measurements reported in ChEMBL document CHEMBL1145286, “Dual angiotensin II and endothelin A receptor antagonists: synthesis of 2'-substituted N-3-isoxazolyl biphenylsulfonamides with improved potency and pharmacokinetics” (2005).
# Calls of active or inactive are those of the source. No cut-off for these calls is given here.
# Legend:
# Type in all cases: functional
# [1] = target: T1, Endothelin-1 receptor (Rattus norvegicus) (UniProt P26684); assay: Endothelin pressor effect in rats after oral dose of 30 uM/kg
# T1 sequence (whole entry): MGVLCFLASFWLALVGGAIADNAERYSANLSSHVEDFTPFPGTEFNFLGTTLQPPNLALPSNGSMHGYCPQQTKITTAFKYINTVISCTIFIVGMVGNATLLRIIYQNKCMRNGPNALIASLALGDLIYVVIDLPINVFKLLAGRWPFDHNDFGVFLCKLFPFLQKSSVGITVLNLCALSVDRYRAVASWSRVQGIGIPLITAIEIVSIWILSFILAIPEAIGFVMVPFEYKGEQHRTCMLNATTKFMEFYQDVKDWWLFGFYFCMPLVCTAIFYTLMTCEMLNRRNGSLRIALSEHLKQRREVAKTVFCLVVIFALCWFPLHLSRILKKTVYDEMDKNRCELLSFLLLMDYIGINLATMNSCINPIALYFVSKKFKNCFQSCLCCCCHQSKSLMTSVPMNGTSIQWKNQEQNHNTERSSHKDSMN
# Method in brief: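 Conscious normotensive rats; big endothelin-1 (1.0 nmol/kg iv) challenge after vehicle gave the control pressor response. Drug at 30 μmol/kg given po (or iv), then bET-1 re-challenge at various times after dosing. 6–8 rats per group.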
# [2] = target: Angiotensin II receptor (AT-1) type-1 (Rattus norvegicus) (UniProt P29089+P25095); assay: Angiotensin II pressor effect in rats after oral dose of 30 uM/kg
# Method in brief: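 Conscious rats given vehicle by gavage, then an iv bolus Ang II challenge as control pressor response; drug at 30 μmol/kg by oral gavage, Ang II re-challenge at intervals up to 240 min. 6–8 rats per dose. […]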
# [3] = tested on: Caco-2; assay: Permeability in Caco-2 cell monolayer
Compound,Activity [1],Activity [2],Activity [3] [nm/s]
Cc1noc(NS(=O)(=O)c2ccccc2-c2ccc(-c3ncco3)cc2)c1C,9700 AUC units,inactive,
CCCCC1=NC2(CCCC2)C(=O)N1Cc1ccc(-c2ccccc2S(=O)(=O)Nc2onc(C)c2C)c(CN2CCC(C)(C)C2=O)c1 [BMS-248360],7900 AUC units,5800 AUC units,30
CCCCC1=NC2(CCCC2)C(=O)N1Cc1ccc(-c2ccccc2S(=O)(=O)Nc2noc(C)c2C)c(CCC)c1,13000 AUC units,16300 AUC units,
CCCCC1=NC2(CCCC2)C(=O)N1Cc1ccc(-c2ccccc2S(=O)(=O)Nc2noc(C)c2C)c(COCC)c1,15800 AUC units,18600 AUC units,
CCCCC1=NC2(CCCC2)C(=O)N1Cc1ccc(-c2ccccc2S(=O)(=O)Nc2onc(C)c2C)c(CCC)c1,8600 AUC units,15900 AUC units,240
CCCCC1=NC2(CCCC2)C(=O)N1Cc1ccc(-c2ccccc2-c2nnn[nH]2)cc1 [IRBESARTAN],inactive,13500 AUC units,100
CCCCC1=NC2(CCCC2)C(=O)N1Cc1ccc(-c2ccccc2S(=O)(=O)Nc2onc(C)c2C)c(COCC)c1,3900 AUC units,13900 AUC units,170
